{
  "source": "ChEMBL document CHEMBL3045963",
  "about": "“Synthesis of nalidixic acid based hydrazones as novel pesticides” (2010)",
  "assay_type_in_all_cases": "functional",
  "key": {"Alternaria porri": {"system": "Alternaria porri", "assay": "Fungicidal activity against Alternaria porri by poisoned food technique", "conditions": "read-out: ED50 (the source's name)"}, "Tribolium castaneum [1]": {"system": "Tribolium castaneum", "assay": "Insecticidal activity against adult Tribolium castaneum (red flour beetle) in compound pre-treated green gram grains assessed as mortality at 20 mg/kg after 48 hr by feeding based residue method", "conditions": "in Vigna radiata", "in_short": "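Green gram grains are treated with compound in dichloromethane (0.6 mg in 5 mL) at 20 mg active ingredient per kg grain (0.002%). Ten adults are released onto 10 g of treated grain in a plastic box. Mortality is recorded after 48 h. Triplicate, solvent-treated control.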"}, "Macrophomina phaseolina": {"system": "Macrophomina phaseolina", "assay": "Fungicidal activity against Rhizoctonia bataticola by poisoned food technique", "conditions": "read-out: ED50 (the source's name)"}, "Athelia rolfsii": {"system": "Athelia rolfsii", "assay": "Fungicidal activity against Athelia rolfsii by poisoned food technique", "conditions": "Agroathelia rolfsii; read-out: ED50 (the source's name)"}, "Spodoptera litura [2]": {"system": "Spodoptera litura", "assay": "Insecticidal activity against third-instar larval stage of prestarved Spodoptera litura in castor leaf assessed as mortality at 0.1% treated for 2 secs before larval infestation measured after 24 hr by feeding method", "in_short": "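Castor leaf is dipped 2 s in 0.1% compound solution, air-dried, and placed on moist filter paper in 9 cm Petri plates. Larvae starved 4 h beforehand are released singly, one per plate. Thirty replicates per treatment, solvent control. Mortality is scored after 24 h.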"}, "Rhizoctonia solani": {"system": "Rhizoctonia solani", "assay": "Fungicidal activity against Rhizoctonia solani by poisoned food technique", "conditions": "read-out: ED50 (the source's name)"}, "Callosobruchus maculatus": {"system": "Callosobruchus maculatus", "assay": "Insecticidal activity against adult Callosobruchus maculatus assessed as mortality at 0.1% at 27 +/-1 degC after 24 hr by contact based film residue method", "in_short": "(§1)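 Lab-reared adults, 2-5 days old, exposed to a dry film: 1 mL of 0.1% compound solution in dichloromethane is swirled in a 90 mm Petri plate and dried 3-5 min. Ten adults per plate are held at 27 ± 1 °C and 70% RH. Mortality is scored at 24 h, with no response to touch counted as dead. Triplicates, solvent control, malathion reference.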"}, "Fusarium oxysporum": {"system": "Fusarium oxysporum", "assay": "Fungicidal activity against Fusarium oxysporum by poisoned food technique", "conditions": "read-out: ED50 (the source's name)"}, "Spodoptera litura [3]": {"system": "Spodoptera litura", "assay": "Insecticidal activity against third-instar larval stage of Spodoptera litura assessed as mortality at 0.1% applied topically on the ventral side of the larvae measured after 24 hr by contact method", "in_short": "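Field-collected larvae are reared in the lab at 27 ± 1 °C and 70% RH. Two microliters of a 0.1% dichloromethane solution is applied to the ventral side. Ten treated larvae are kept per glass bottle and fed fresh castor leaves. Mortality is recorded at 24 h. Triplicate, solvent control.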"}, "Tribolium castaneum [4]": {"system": "Tribolium castaneum", "assay": "Insecticidal activity against adult Tribolium castaneum (red flour beetle) assessed as mortality at 0.1% at 27 +/-1 degC after 24 hr by contact based film residue method", "in_short": "as §1"}},
  "data": [
    {"smiles": "CCn1cc(C(=O)NN=C2C3CC4CC(C3)CC2C4)c(=O)c2ccc(C)nc21", "values": [
      {"measurement": "EC50", "setting": "Alternaria porri", "value": 133, "unit": "µg/mL"},
      {"measurement": "mortality at 20 mg/kg", "setting": "Tribolium castaneum [1]", "value": 10, "unit": "%"},
      {"measurement": "EC50", "setting": "Macrophomina phaseolina", "value": 638, "unit": "µg/mL"},
      {"measurement": "EC50", "setting": "Athelia rolfsii", "value": 524, "unit": "µg/mL"},
      {"measurement": "mortality", "setting": "Spodoptera litura [2]", "value": 50, "unit": "%"},
      {"measurement": "EC50", "setting": "Rhizoctonia solani", "value": 405, "unit": "µg/mL"},
      {"measurement": "mortality", "setting": "Callosobruchus maculatus", "value": 0, "unit": "%"},
      {"measurement": "EC50", "setting": "Fusarium oxysporum", "value": 258, "unit": "µg/mL"},
      {"measurement": "mortality", "setting": "Spodoptera litura [3]", "value": 10, "unit": "%"}
    ]},
    {"smiles": "CCn1cc(C(=O)N/N=C/c2c3ccccc3cc3ccccc23)c(=O)c2ccc(C)nc21", "values": [
      {"measurement": "EC50", "setting": "Alternaria porri", "value": 151, "unit": "µg/mL"},
      {"measurement": "mortality at 20 mg/kg", "setting": "Tribolium castaneum [1]", "value": 15, "unit": "%"},
      {"measurement": "EC50", "setting": "Macrophomina phaseolina", "value": 390, "unit": "µg/mL"},
      {"measurement": "EC50", "setting": "Athelia rolfsii", "value": 429, "unit": "µg/mL"},
      {"measurement": "mortality", "setting": "Spodoptera litura [2]", "value": 20, "unit": "%"},
      {"measurement": "EC50", "setting": "Rhizoctonia solani", "value": 374, "unit": "µg/mL"},
      {"measurement": "mortality", "setting": "Callosobruchus maculatus", "value": 10, "unit": "%"},
      {"measurement": "EC50", "setting": "Fusarium oxysporum", "value": 222, "unit": "µg/mL"},
      {"measurement": "mortality", "setting": "Spodoptera litura [3]", "value": 10, "unit": "%"}
    ]},
    {"smiles": "CCn1cc(C(=O)N/N=C/c2ccccc2Cl)c(=O)c2ccc(C)nc21", "values": [
      {"measurement": "EC50", "setting": "Alternaria porri", "value": 90.1, "unit": "µg/mL"},
      {"measurement": "mortality at 20 mg/kg", "setting": "Tribolium castaneum [1]", "value": 10, "unit": "%"},
      {"measurement": "EC50", "setting": "Macrophomina phaseolina", "value": 593, "unit": "µg/mL"},
      {"measurement": "EC50", "setting": "Athelia rolfsii", "value": 570, "unit": "µg/mL"},
      {"measurement": "mortality", "setting": "Spodoptera litura [2]", "value": 10, "unit": "%"},
      {"measurement": "EC50", "setting": "Rhizoctonia solani", "value": 246, "unit": "µg/mL"},
      {"measurement": "mortality", "setting": "Callosobruchus maculatus", "value": 30, "unit": "%"},
      {"measurement": "EC50", "setting": "Fusarium oxysporum", "value": 143, "unit": "µg/mL"},
      {"measurement": "mortality", "setting": "Spodoptera litura [3]", "value": 10, "unit": "%"}
    ]},
    {"smiles": "CCOC(=O)CC(SP(=S)(OC)OC)C(=O)OCC", "note": "(stereo not drawn) [MALATHION]", "values": [
      {"measurement": "mortality at 20 mg/kg", "setting": "Tribolium castaneum [1]", "value": 100, "unit": "%"},
      {"measurement": "mortality", "setting": "Tribolium castaneum [4]", "value": 100, "unit": "%"},
      {"measurement": "mortality", "setting": "Callosobruchus maculatus", "value": 100, "unit": "%"}
    ]},
    {"smiles": "CCn1cc(C(=O)N/N=C/c2ccccc2F)c(=O)c2ccc(C)nc21", "values": [
      {"measurement": "EC50", "setting": "Alternaria porri", "value": 78.3, "unit": "µg/mL"},
      {"measurement": "mortality at 20 mg/kg", "setting": "Tribolium castaneum [1]", "value": 10, "unit": "%"},
      {"measurement": "EC50", "setting": "Macrophomina phaseolina", "value": 668, "unit": "µg/mL"},
      {"measurement": "EC50", "setting": "Athelia rolfsii", "value": 540, "unit": "µg/mL"},
      {"measurement": "mortality", "setting": "Spodoptera litura [2]", "value": 90, "unit": "%"},
      {"measurement": "EC50", "setting": "Rhizoctonia solani", "value": 359, "unit": "µg/mL"},
      {"measurement": "mortality", "setting": "Callosobruchus maculatus", "value": 30, "unit": "%"},
      {"measurement": "EC50", "setting": "Fusarium oxysporum", "value": 107, "unit": "µg/mL"},
      {"measurement": "mortality", "setting": "Spodoptera litura [3]", "value": 10, "unit": "%"}
    ]},
    {"smiles": "CCn1cc(C(=O)N/N=C/c2ccc3ccccc3c2)c(=O)c2ccc(C)nc21", "values": [
      {"measurement": "EC50", "setting": "Alternaria porri", "value": 75.6, "unit": "µg/mL"},
      {"measurement": "mortality at 20 mg/kg", "setting": "Tribolium castaneum [1]", "value": 10, "unit": "%"},
      {"measurement": "EC50", "setting": "Macrophomina phaseolina", "value": 256, "unit": "µg/mL"},
      {"measurement": "EC50", "setting": "Athelia rolfsii", "value": 202, "unit": "µg/mL"},
      {"measurement": "mortality", "setting": "Spodoptera litura [2]", "value": 70, "unit": "%"},
      {"measurement": "EC50", "setting": "Rhizoctonia solani", "value": 192, "unit": "µg/mL"},
      {"measurement": "mortality", "setting": "Callosobruchus maculatus", "value": 0, "unit": "%"},
      {"measurement": "EC50", "setting": "Fusarium oxysporum", "value": 89.5, "unit": "µg/mL"},
      {"measurement": "mortality", "setting": "Spodoptera litura [3]", "value": 10, "unit": "%"}
    ]}
  ]
}
